Screens (PubChem BioAssay)
Mot1-301 SUMO – yeast Mot1-301 growth rescue at high temperature, primary screen, SUMOylation pathway inhibitor project, S. cerevisiae, ATP luminescence, 38.5C | S. cerevisiae Mot1-301 growth rescue; percent above DMSO median, 100 means doubled | growth rescue, % at 18.8 µM | actives 1% (n = 320,000) | AID 2716, 2010;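 active = every valid replicate shows activation above 250% relative to neutral control wells; inactive = the rest, any valid replicate at or below 250%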;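 note: OY570 slx delta 5 strain wells were the positive control but not used for scaling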
IMP-1 inh – IMP-1 metallo-beta-lactamase inhibitors, primary screen, biochemical, epi-absorbance readout, Pseudomonas aeruginosa enzyme | metallo-beta-lactamase IMP-1 (Pseudomonas aeruginosa) | purified IMP-1, nitrocefin hydrolysis, epi-absorbance fluorescence | inhibition, % at 5.6 µM | actives 0.45% (n = 290,000) | AID 1556, 2009;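 active = inhibition above the mean plus 3 SD of all compounds in the same screening run, cut at about 4.5% in these data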;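 note: 0% = IMP-1 with DMSO and 100% = DMSO wells lacking enzyme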
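System – purified recombinant IMP-1 beta-lactamase · Input – IMP-1 dispensed at 0.2 nM · Timing – 15 min preincubation plus 25 min reaction at 25 °C · Signal – Epi-absorbance fluorescence, 480 nm excitation, 530 nm emission · Measure – percent IMP-1 inhibition derived from blank-referenced optical density · Controls – Enzyme-plus-DMSO low control, enzyme-free DMSO high control · Replication – singlicate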
PolyA inh – polyadenylation inhibitors in yeast reporter cells, primary screen, luminescence, S. cerevisiae | AID 1875, 2009 | actives 0.02% (n = 300,000) | S. cerevisiae SKY197-pL101 polyadenylation reporter, beta-gal luminescence; efflux-impaired pdr1/pdr3 knockout yeast; score 100 = 6 SD above DMSO | activity score, % at 12 µM;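 active = lowest replicate activity score at least 50, where 100 means six control SD above control mean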;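 note: yeast exposed to compound for 9 h at 30 °C; higher score means more reporter readthrough which indicates perturbed polyadenylation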
NALP1 inh – NALP1 inflammasome inhibitors in reconstituted yeast, colorimetric, S. cerevisiae, triplicate retest. inhibition, % at 10 µM. S. cerevisiae NALP1/ASC/caspase-1 growth, X-gal OD620, 72 h. AID 2071, 2009. actives 0.61% (n = 280,000); in the data active = inhibition mostly above about 24%, no sharp cut-off; inactive = mostly below about 32%
VIM-2 inhibitor – VIM-2 metallo-beta-lactamase inhibitors, primary screen, biochemical, epi-absorbance readout, Pseudomonas aeruginosa enzyme; purified VIM-2, nitrocefin hydrolysis, epi-absorbance fluorescence; inhibition, % at 5.6 µM; actives 0.89% (n = 290,000); AID 1527, 2009;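 active = inhibition above the mean of all tested compounds plus 3 SD, cutoff set per screening run, cut at about 7.5% in these data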;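 note: red hydrolysis product quenches plate fluorescence so inhibitors raise well fluorescence; 0% = enzyme with DMSO and 100% = DMSO without enzyme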
NALP3 yeast inh – NALP3 inflammasome inhibitors in reconstituted yeast, primary screen, luminescence, uHTS; actives 0.39% (n = 330,000); inhibition, % at 10 µM; AID 2825, 2010; Yeast reconstituted NLRP3/ASC/caspase-1, beta-gal luminescence, 24 h;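 active = inhibition of 50% or more; inactive = inhibition below 50%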;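 note: plate controls were induced DMSO wells for no effect and uninduced yeast grown without galactose for full effect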
Starred values were filed as active, the others as inactive; · = no result shown. Only some compounds are listed: those with a hit (about 2.9% of all), similar ones and a draw of the others.

SMILES	Mot1-301 SUMO	IMP-1 inh	PolyA inh	NALP1 inh	VIM-2 inhibitor	NALP3 yeast inh
C=CCOC(=O)C1=C(C)Nc2[nH]c(=O)[nH]c(=O)c2C1c1ccccc1 (stereo not drawn)	237.7	-2.9	·	28.7*	-4.5	-21.3
COc1ccc(OCCN(C)Cc2ccccc2)cc1	125.6	-6.9	10.9	30.2	-4.5	9.8
CCc1nn2c(=O)cc(COC(=O)c3ccc(SC)cc3OC)nc2s1	26.0	·	·	·	·	19.8
NC(=O)[C@H]1CC2(CC(c3cccc(NC(=O)CC(c4ccccc4)c4ccccc4)c3)=NO2)CN1C(=O)CC(c1ccccc1)c1ccccc1 (stereo partly drawn)	355.3*	·	-7.8	15.3	·	-5.4
Cc1ccc(Nc2cc(C)nc3ccc(C)cc23)cc1	6.1	2.6	-9.1	26.2	10.0*	12.3
Cc1cc(Nc2ccc(Br)c(C)c2)n2nc(C)nc2n1	5.3	-3.6	-14.6	19.1	10.1*	8.0
COc1ccccc1N1CCN(C(=O)CSc2nnc3c4ccccc4n(CC(=O)O)c3n2)CC1	-5.9	-1.1	-2.3	31.0	2.8	19.8
c1ccc(-c2ccc3c(c2)c2c4n3CCN=C4CCC2)cc1	128.8	5.3*	-26.3	14.8	-0.9	12.1
Cc1cccc(OCc2nnc(SC(C)C(=O)O)n2-c2ccccc2)c1 (stereo not drawn)	10.8	-2.7	4.1	13.8	-1.2	-1.4
COCCNc1nc(SC)nc2sc3c(c12)CCN(C)C3	-9.0	-0.1	-15.9	7.2	9.8*	11.2
Cc1ccc(S(=O)(=O)NNC(=O)c2snnc2C)cc1	·	0.8	-1.9	37.0*	-2.1	-8.8
O=[N+]([O-])c1ccc(N/N=C/c2cccnc2)cc1	256.1	-7.0	2.2	17.1	1.2	-13.6
Fc1ccc(-c2ccc(CNCc3ccccn3)o2)cc1	9.2	-3.4	12.1	17.5	11.0*	22.1
COc1ccc(NC(=O)Cn2c(=O)sc3ccccc32)c(OC)c1	-19.5	-2.1	5.9	39.4*	-3.1	-4.3
Cc1cc(Nc2ccccc2F)n2nc(C)nc2n1	-11.4	-1.7	4.6	30.8	2.9	13.3
Cc1ccc(N(CC(=O)NCC2CCCO2)C(=O)CCC(=O)Nc2cc(C)on2)cc1 (stereo not drawn)	161.4	-1.6	-3.5	14.5	-2.3	10.2
CCn1c(-c2ccco2)n[nH]c1=S	5.7	-1.3	20.4	-2.9	4.1	18.5
COC(=O)c1c(C(=O)OC)c(-c2cccc(Cl)c2)n2c1CS(=O)(=O)C2	-18.0	-2.1	-9.0	-3.8	-0.6	9.6
Brc1ccc(CSc2nnc(-c3cnccn3)n2Cc2ccco2)cc1	-6.8	-3.0	-7.5	33.0	-2.1	5.1
COc1ccc(C(=O)Nc2ccc(Cn3ccnc3)cc2)cc1OC	5.5	-3.3	5.3	-9.9	8.5*	1.0
COC(=O)c1cc(Sc2cccc(Cl)c2Cl)ccn1	19.9	-1.6	-7.9	5.1	9.2*	15.8
CCCc1cc(NCCCN2CCOCC2)n2c(nc3ccccc32)c1C#N	189.1	-0.3	-0.6	1.2	8.0*	8.3
CNC(=O)c1ccccc1S(=O)(=O)c1ccccc1C#N	-13.9	-2.8	18.8	28.0*	-2.6	5.9
COc1cccc(-c2c(C(=O)N/N=C(\C)c3cccs3)nnn2-c2nonc2N)c1	5.1	-3.6	6.9	-16.4	-5.8	-4.3
COc1ccc2c(c1OC)C(=O)O[C@@H]2[C@H]1c2c(cc3c(c2OC)OCO3)CCN1C	749.9*	-1.9	-5.0	29.4	-1.1	9.4
Nc1cccc2c1C(=O)N(CCOc1ccccc1F)C2=O	71.4	6.8*	-5.2	20.6	0.6	38.1
O=C(/C=C/c1ccccc1Cl)c1ccccc(=O)c1O	-12.3	11.0*	1.5	5.4	2.2	·
